The values that follow come from PubChem BioAssay AID504516 (Sanford-Burnham Center for Chemical Genomics, 2011).

Molecules are shown by their SMILES. The source made the active and inactive calls.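 Rule for the calls: active = IC50 at or below 20 µM; inactive = the rest.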

This assay has as its system Jurkat NF-kB luciferase, PMA/ionomycin, luminescence 16 h. Briefly: inhibitors of PMA/ionomycin-driven NF-kB luciferase in Jurkat – cell-based, luminescence, counter-screen for B-cell antigen receptor NF-kB inhibitors, SAR follow-up (AID 504516). In outline: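 Assay system: Jurkat NF-kB luciferase reporter cells; Quantity: 8000 reporter cells per well; Schedule: 1 h compound pre-treatment, 16 h stimulation, 37 °C, 5% CO2; Technique: SteadyGlo luminescence; Doses: test compounds in dose-response series; Controls: DMSO-only and no-agonist wells.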
Turning to `Cc1oc(-c2ccc(OC(F)(F)F)cc2)nc1CSCC(=O)O`, the IC50 was 0.22 µM.

Take `CNC(=O)CCc1nc(-c2ccc(C(C)C)cc2)no1`: the IC50 is > 79 µM (inactive). Under `CCC(C)NC(=O)CCc1nc(-c2ccc(C(C)C)cc2)no1` (stereo not drawn) stands > 79 µM (inactive); under `CCOc1cccc(-c2nc(CSCC(=O)NC3CC3)c(C)o2)c1`, > 79 µM (inactive).

For the compound `CCc1ccc(-c2nc(CSCC(=O)NC3CC3)c(-c3ccccc3)o2)cc1`, the IC50 was 72.8 µM (inactive).

In the case of `CCc1ccc(-c2nc(CSCC(=O)NCc3ccco3)c(C)o2)cc1`, the IC50 is > 79 µM (inactive). Under `COc1cccc(-c2cc(=O)c3cc(NC(=O)c4ccc(N(C)C)cc4)ccc3[nH]2)c1` stands > 79 µM (inactive); under `CCNC(=O)CCc1nc(-c2cccc(C)c2)no1`, > 79 µM (inactive); under `CCNC(=O)CCc1nc(-c2ccc(OCC)cc2)no1`, > 79 µM (inactive).

Regarding `CC(C)Nc1ccc(C(CC(=O)O)NC(=O)c2ccccc2)cc1[N+](=O)[O-]` (stereo not drawn), the IC50 is > 79 µM (inactive).

Consider `Cc1oc(-c2ccccc2)nc1CSCC(=O)NC1CC1`, for which the IC50 was > 79 µM (inactive).

`CCN(CC)C(=O)CCc1nc(-c2ccc(C(C)(C)C)cc2)no1`: the 50% inhibitory concentration (IC50) is 16.4 µM. Under `CC(C)c1ccc(-c2noc(CCC(=O)NC(C)(C)C)n2)cc1` stands 15.2 µM. The figure for `Cc1ccc(-c2nc(CSCC(=O)NCc3ccco3)c(C)o2)cc1` is > 79 µM (inactive); for `CCCCc1ccc(-c2noc(CCC(=O)NC)n2)cc1` it is > 79 µM (inactive). With `CC(C)(C)c1ccc(-c2noc(CCC(=O)NC3CC3)n2)cc1`, the IC50 is 58.7 µM (inactive). The figure for `CC(C)(C)c1ccc(-c2noc(CCC(=O)O)n2)cc1` is 0.2 µM; for `CCC(C)NC(=O)CCc1nc(-c2ccc(C(C)(C)C)cc2)no1` (stereo not drawn) it is > 79 µM (inactive).

With `O=C(O)CCc1nc(-c2ccccc2)no1`, the IC50 is > 79 µM (inactive). The figure for `CCCCOc1ccc(-c2nc(CSCC(=O)NCc3ccco3)c(C)o2)cc1` is > 79 µM (inactive); for `CCOc1ccc(-c2nc(CSCC(=O)NC(C)(C)C)c(C)o2)cc1` it is 10.8 µM; for `CCOc1ccc(-c2nc(CSCC(=O)NC3CC3)c(-c3ccccc3)o2)cc1` it is 54.6 µM (inactive). Turning to `CN(C)C(=O)CCc1nc(-c2ccc(C(C)(C)C)cc2)no1`, the IC50 was 71.3 µM (inactive). On to `CCOc1ccc(-c2nc(CSCC(=O)NC)c(C)o2)cc1`, for which the IC50 was > 79 µM (inactive).

As to `CCOc1ccccc1-c1nc(CSCC(=O)NC2CC2)c(C)o1`, the IC50 is > 79 µM (inactive).

Consider `CCNC(=O)CCc1nc(-c2ccc(CC)cc2)no1`, for which the IC50 was > 79 µM (inactive). Under `CCc1ccc(-c2nc(CSCC(=O)NC3CC3)c(C)o2)cc1` stands > 79 µM (inactive); under `CCOc1ccc(-c2nc(CSCC(=O)NCC3CC3)c(C)o2)cc1`, 20.9 µM (inactive); under `CCCCc1ccc(-c2noc(CCC(=O)NC(C)(C)C)n2)cc1`, 1.62 µM. For `CCOc1ccc(-c2noc(CCC(=O)O)n2)cc1`, the IC50 was 9.25 µM. With `CCOC(=O)CC(NC(=O)c1ccc(Br)cc1)c1ccc(F)c([N+](=O)[O-])c1` (stereo not drawn), the IC50 was 42.7 µM (inactive). Under `COc1ccc(-c2nc(CSCC(=O)NC3CC3)c(C)o2)cc1` stands > 79 µM (inactive); under `CCc1ccc(-c2noc(CCC(=O)NC(C)CC)n2)cc1` (stereo not drawn), > 79 µM (inactive). Under `CCCCc1ccc(-c2noc(CCC(=O)NC3CC3)n2)cc1` stands 1.25 µM; under `CCc1ccc(-c2noc(CCC(=O)NC(C)(C)C)n2)cc1`, > 79 µM (inactive).

On to `CCCCc1ccc(-c2noc(CCC(=O)NCC)n2)cc1`, for which the IC50 is > 79 µM (inactive). The figure for `CCOc1ccc(-c2nc(CSCC(=O)N(C)C)c(C)o2)cc1` is > 79 µM (inactive); for `CCCCOc1ccc(-c2nc(CSCC(=O)O)c(C)o2)cc1` it is below 0.15 µM. In the case of `CCOc1ccc(-c2nc(CSCC(=O)NC3CCC3)c(C)o2)cc1`, the IC50 is 26.4 µM (inactive). Under `CCOc1ccccc1-c1nc(CSCC(=O)O)c(C)o1` stands > 79 µM (inactive). Under `COc1ccc(-c2nc(CSCC(=O)NCc3ccco3)c(C)o2)cc1` stands > 79 µM (inactive).

As to `CCOc1ccc(-c2nc(CSCC(=O)N3CCOCC3)c(C)o2)cc1`, the IC50 was > 79 µM (inactive).

As to `Cc1ccc(-c2nc(CSCC(=O)NC3CC3)c(C)o2)cc1`, the IC50 is > 79 µM (inactive).

As for `CC(C)(C)c1ccc(-c2noc(CCC(=O)NC3CCC3)n2)cc1`, the IC50 was 0.94 µM. Under `CCCOc1ccc(-c2nc(CSCC(=O)NCc3ccco3)c(C)o2)cc1` stands > 79 µM (inactive).

Regarding `CCNC(=O)CCc1nc(-c2cccc(OC)c2)no1`, the IC50 was > 79 µM (inactive).

Take `CCOc1ccc(-c2nc(CSCC(=O)O)c(C)o2)cc1`: the IC50 was below 0.15 µM. Under `CCOc1ccc(-c2nc(CSCC(=O)NCc3ccco3)c(C)o2)cc1` stands 25.4 µM (inactive); under `CCCCOc1ccc(-c2nc(CSCC(=O)NC3CC3)c(C)o2)cc1`, > 79 µM (inactive). Under `CCNC(=O)CCc1nc(-c2ccc(C(C)C)cc2)no1` stands > 79 µM (inactive); under `CNC(=O)CCc1nc(-c2ccc(C(C)(C)C)cc2)no1`, > 79 µM (inactive); under `CC(C)c1ccc(-c2noc(CCC(=O)NC3CC3)n2)cc1`, > 79 µM (inactive).

In the case of `CCOc1ccc(-c2nc(CSCC(=O)NC3CC3)c(C)o2)cc1`, the IC50 was > 79 µM (inactive). As for `CCC(C)NC(=O)CCc1nc(-c2ccccc2)no1` (stereo not drawn), the IC50 was > 79 µM (inactive). The figure for `CCNC(=O)CCc1nc(-c2ccccc2)no1` is > 79 µM (inactive); for `CCOc1ccc(-c2nc(CSCC(N)=O)c(C)o2)cc1` it is > 79 µM (inactive).

As for `COc1cccc(-c2cc(=O)c3cc(NC(=O)c4ccccc4)ccc3[nH]2)c1`, the IC50 was > 79 µM (inactive). As for `CCc1ccc(-c2noc(CCC(=O)NC)n2)cc1`, the IC50 was > 79 µM (inactive).

Take `CCCOc1ccc(-c2nc(CSCC(=O)O)c(C)o2)cc1`: the 50% inhibitory concentration (IC50) was below 0.15 µM. Turning to `CCNC(=O)CCc1nc(-c2ccccc2Cl)no1`, the IC50 is > 79 µM (inactive).

On to `Cc1oc(-c2ccc(C(F)(F)F)cc2)nc1CSCC(=O)NC1CC1`, for which the IC50 was > 79 µM (inactive). Under `COc1ccc(C(=O)Nc2ccc3[nH]c(-c4cccc(OC)c4)cc(=O)c3c2)cc1` stands > 79 µM (inactive); under `CCNC(=O)CCc1nc(-c2ccc(C(C)(C)C)cc2)no1`, > 79 µM (inactive).

Consider `CC(C)(C)NC(=O)CCc1nc(-c2ccccc2)no1`, for which the IC50 was > 79 µM (inactive). Under `CC(C)(C)c1ccc(-c2noc(CCC(N)=O)n2)cc1` stands 0.19 µM. The figure for `Cc1oc(-c2ccccc2)nc1CSCC(=O)NCc1ccco1` is > 79 µM (inactive). Regarding `Cc1oc(-c2ccc(OC(F)(F)F)cc2)nc1CSCC(=O)NC1CC1`, the IC50 was > 79 µM (inactive). In the case of `CCc1ccc(-c2noc(CCC(=O)NC3CC3)n2)cc1`, the IC50 was > 79 µM (inactive). The figure for `CCCOc1ccc(-c2nc(CSCC(=O)NC3CC3)c(C)o2)cc1` is > 79 µM (inactive).

Regarding `CCNC(=O)CCc1nc(-c2ccccc2C)no1`, the IC50 was > 79 µM (inactive).

With `CNC(=O)CCc1nc(-c2ccccc2)no1`, the IC50 was > 79 µM (inactive). For the compound `Cc1oc(-c2ccc(C(F)(F)F)cc2)nc1CSCC(=O)O`, the IC50 was 0.52 µM. The figure for `C#CCNC(=O)CSCc1nc(-c2ccc(OCC)cc2)oc1C` is > 79 µM (inactive); for `COC(=O)CCc1nc(-c2ccc(C(C)(C)C)cc2)no1` it is below 0.16 µM; for `CCNC(=O)CCc1nc(-c2c(Cl)cccc2Cl)no1` it is > 79 µM (inactive).

Regarding `CCCCc1ccc(-c2noc(CCC(=O)NC(C)CC)n2)cc1` (stereo not drawn), the IC50 was 0.41 µM. Under `O=C(CCc1nc(-c2ccccc2)no1)NC1CC1` stands > 79 µM (inactive); under `CCNC(=O)CCc1nc(-c2cccc(F)c2)no1`, > 79 µM (inactive).
